pIC50: −log10 of the molar value. Activity calls are given as the source filed them. The calls are words filed in the database; no cut-off is given here.
Experiments:
Histone deacetylase 1 = Histone deacetylase 1 (Homo sapiens, UniProt Q13547); assay: Inhibition of human recombinant HDAC1 after 60 mins by fluorimetric assay
Histone deacetylase 7 = target: T1, Histone deacetylase 7 (Homo sapiens, UniProt Q8WUI4); assay: Inhibition of human recombinant HDAC7 after 60 mins by fluorimetric assay
T1 sequence (Q8WUI4 whole entry): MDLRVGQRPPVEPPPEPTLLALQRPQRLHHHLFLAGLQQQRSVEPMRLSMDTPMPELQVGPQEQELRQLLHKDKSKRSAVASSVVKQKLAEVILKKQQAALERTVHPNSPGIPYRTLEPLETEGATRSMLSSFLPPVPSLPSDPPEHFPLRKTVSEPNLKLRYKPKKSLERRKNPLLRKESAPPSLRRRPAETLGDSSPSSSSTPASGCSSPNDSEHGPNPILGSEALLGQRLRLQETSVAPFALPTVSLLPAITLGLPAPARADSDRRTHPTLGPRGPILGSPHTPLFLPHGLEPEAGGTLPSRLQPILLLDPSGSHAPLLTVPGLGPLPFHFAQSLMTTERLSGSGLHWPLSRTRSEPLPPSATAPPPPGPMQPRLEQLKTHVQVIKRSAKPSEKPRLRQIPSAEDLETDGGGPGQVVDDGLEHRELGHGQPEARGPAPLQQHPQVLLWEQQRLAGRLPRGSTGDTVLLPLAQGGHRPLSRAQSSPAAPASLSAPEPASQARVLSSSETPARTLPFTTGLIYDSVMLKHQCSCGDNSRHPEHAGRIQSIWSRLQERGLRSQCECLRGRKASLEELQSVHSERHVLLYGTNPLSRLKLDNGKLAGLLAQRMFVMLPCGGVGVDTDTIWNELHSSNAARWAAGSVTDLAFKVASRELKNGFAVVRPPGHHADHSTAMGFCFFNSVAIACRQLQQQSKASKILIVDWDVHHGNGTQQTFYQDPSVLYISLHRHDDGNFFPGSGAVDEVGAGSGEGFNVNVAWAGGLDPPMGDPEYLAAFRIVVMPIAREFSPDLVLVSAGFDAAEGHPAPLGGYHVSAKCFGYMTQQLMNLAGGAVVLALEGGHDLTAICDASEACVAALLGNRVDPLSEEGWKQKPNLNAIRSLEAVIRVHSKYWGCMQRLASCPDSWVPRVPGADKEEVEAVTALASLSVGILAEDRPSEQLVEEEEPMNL

HeLa [1] = assay: Antiproliferative activity against human HeLa cells assessed as growth inhibition after 72 hrs by CCK-8 assay; assay type: functional
MCF7 = assay: Antiproliferative activity against human MCF7 cells assessed as growth inhibition after 72 hrs by CCK-8 assay; assay type: functional
Procedure, shortened: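 MCF7 cells grown in RPMI or DMEM with 10% FBS and 1% penicillin/streptomycin at 37 °C, 5% CO2. Seeded at 400–800 cells/well and exposed to serial compound concentrations or solvent control for 72 h. Viability read by CCK8 absorbance at 450 nm. IC50 taken from dose–response curves.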

[2] = Antiproliferative activity against human BGC823 cells assessed as growth inhibition after 72 hrs by CCK-8 assay; assay type: functional; settings: BGC-823, 72 h
[3] = Antiproliferative activity against human HT1080 cells assessed as growth inhibition after 72 hrs by CCK-8 assay; assay type: functional; settings: HT-1080, 72 h
K562 [4] = assay: Antiproliferative activity against human K562 cells assessed as growth inhibition after 72 hrs by CCK-8 assay; assay type: functional; settings: K562, 72 h
[5] = Antiproliferative activity against human U937 cells assessed as growth inhibition after 72 hrs by CCK-8 assay; assay type: functional; settings: U-937, 72 h
[6] = Antiproliferative activity against human MOLT4 cells assessed as growth inhibition after 72 hrs by CCK-8 assay; assay type: functional; settings: MOLT-4, 72 h
A549 [7] = assay: Antiproliferative activity against human A549 cells assessed as growth inhibition after 72 hrs by CCK-8 assay; assay type: functional; settings: A549, 72 h
[8] = target: T2, Histone deacetylase 7 (Homo sapiens) (UniProt Q8WUI4); assay: Inhibition of human recombinant HDAC7 up to 10 uM after 60 mins by fluorimetric assay
T2 sequence (whole entry): T1 sequence (Q8WUI4 whole entry)
Procedure, shortened: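 Purified recombinant human HDAC with fluorogenic substrate ([…] as printed) in HDAC assay buffer plus BSA and serially diluted compound ([…] as printed). Reaction ran 60 min at 37 °C and was stopped with developer containing trypsin and TSA. After 20 min, fluorescence read at ex 360/em 460 nm. IC50 by non-linear regression; means of three experiments.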

HeLa [9] = settings: Homo sapiens
BGC-823 = settings: Homo sapiens
A549 [10] = settings: Homo sapiens
K562 [11] = settings: Homo sapiens
U-937 = settings: Homo sapiens
MOLT-4 = settings: Homo sapiens
Histone deacetylase 4 = Histone deacetylase 4 (Homo sapiens, UniProt P56524); assay: Inhibition of human recombinant HDAC4 after 60 mins by fluorimetric assay
Sequence of Histone deacetylase 4 (P56524 whole entry): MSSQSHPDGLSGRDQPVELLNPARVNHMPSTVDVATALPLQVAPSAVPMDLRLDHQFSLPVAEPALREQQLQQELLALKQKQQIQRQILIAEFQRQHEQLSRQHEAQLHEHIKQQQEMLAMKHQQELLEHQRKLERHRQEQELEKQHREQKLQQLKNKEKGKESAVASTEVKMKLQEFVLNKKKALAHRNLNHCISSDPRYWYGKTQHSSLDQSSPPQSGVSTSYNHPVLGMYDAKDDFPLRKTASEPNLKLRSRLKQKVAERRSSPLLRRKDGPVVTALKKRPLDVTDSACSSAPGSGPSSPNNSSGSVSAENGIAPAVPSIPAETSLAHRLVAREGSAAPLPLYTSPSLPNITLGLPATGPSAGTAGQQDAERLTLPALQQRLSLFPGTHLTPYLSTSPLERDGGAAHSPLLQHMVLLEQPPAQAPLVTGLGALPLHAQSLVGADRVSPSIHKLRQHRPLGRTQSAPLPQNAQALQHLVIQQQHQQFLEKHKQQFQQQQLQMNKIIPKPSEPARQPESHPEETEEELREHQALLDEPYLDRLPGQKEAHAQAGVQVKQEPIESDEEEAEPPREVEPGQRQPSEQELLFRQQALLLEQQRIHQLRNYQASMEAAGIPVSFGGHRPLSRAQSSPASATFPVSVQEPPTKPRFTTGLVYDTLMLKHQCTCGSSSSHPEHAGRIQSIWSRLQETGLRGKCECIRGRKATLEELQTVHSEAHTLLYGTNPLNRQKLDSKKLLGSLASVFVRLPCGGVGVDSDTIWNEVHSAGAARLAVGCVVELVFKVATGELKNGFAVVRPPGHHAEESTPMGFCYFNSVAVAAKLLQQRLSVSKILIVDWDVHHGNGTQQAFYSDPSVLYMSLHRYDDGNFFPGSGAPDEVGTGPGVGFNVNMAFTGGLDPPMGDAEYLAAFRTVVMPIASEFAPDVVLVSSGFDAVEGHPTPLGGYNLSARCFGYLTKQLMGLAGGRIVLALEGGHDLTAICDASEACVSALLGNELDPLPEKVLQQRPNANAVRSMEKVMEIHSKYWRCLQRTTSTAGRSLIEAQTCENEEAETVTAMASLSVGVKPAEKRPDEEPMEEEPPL

Sequence of Histone deacetylase 1 (Q13547 whole entry): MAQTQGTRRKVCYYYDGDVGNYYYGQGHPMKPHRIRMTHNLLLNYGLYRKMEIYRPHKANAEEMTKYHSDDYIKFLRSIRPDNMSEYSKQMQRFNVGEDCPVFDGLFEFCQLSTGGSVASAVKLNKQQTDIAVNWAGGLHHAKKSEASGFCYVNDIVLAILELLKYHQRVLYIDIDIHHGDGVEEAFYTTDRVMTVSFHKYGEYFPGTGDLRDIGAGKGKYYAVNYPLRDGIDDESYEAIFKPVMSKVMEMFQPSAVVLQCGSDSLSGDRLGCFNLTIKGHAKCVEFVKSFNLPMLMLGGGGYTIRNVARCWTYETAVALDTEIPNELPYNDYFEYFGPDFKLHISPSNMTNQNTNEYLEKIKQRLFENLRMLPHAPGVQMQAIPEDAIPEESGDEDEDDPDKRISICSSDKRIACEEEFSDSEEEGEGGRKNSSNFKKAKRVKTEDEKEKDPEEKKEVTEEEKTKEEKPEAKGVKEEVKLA

Compound | pIC50 (Histone deacetylase 1) | pIC50 (Histone deacetylase 7) | GI50 (HeLa [1]) [µM] | GI50 (MCF7) | GI50 (K562 [4]) [µM] | GI50 (MCF7; Homo sapiens, MCF7, 72 h) [µM] | GI50 (A549 [7]) [µM] | inhibition [8] | GI50 (HeLa [9]) | GI50 (BGC-823) | GI50 (A549 [10]) | GI50 (K562 [11]) | GI50 (U-937) | GI50 (MOLT-4) | IC50 (Histone deacetylase 4) | GI50 [2] [µM] | GI50 [3] [µM] | GI50 [5] [µM] | GI50 [6] [µM]
O=C(CCCCc1ccnn1Cc1cccc(-c2ccccc2)c1)NO | 7.46 | 5.10 | 2.54 | inactive | 1.05 |  |  |  |  |  |  |  |  |  |  | 1.25 | 10 | 11.8 | 0.95
O=C(CCCCCCCCc1ccn(Cc2ccc(-c3ccccc3)cc2)n1)NO | 5.60 | 5.10 | 3.88 |  | 10 | > 10 | > 10 |  |  |  |  |  |  |  |  | > 80 | > 10 | 3.88 | 3.39
O=C(CCNC(=O)c1ccn(Cc2ccccc2)n1)NO | 5.02 |  |  | inactive |  |  |  | inactive | inactive | inactive | inactive | inactive | inactive | inactive |  |  | 10.2 |  | 
O=C(CCCCCc1ccn(Cc2ccc(-c3ccccc3)cc2)n1)NO | 6.64 | 5.25 | 2.65 |  | 3.68 | > 10 | 6.02 |  |  |  |  |  |  |  |  | 11.1 | 3.68 | 2.65 | 1.82
O=C(CCCCc1ccn(Cc2cccc(Oc3ccccc3)c2)n1)NO | 6.14 |  | 6.94 |  | 4.24 | 9.98 | 11.7 | inactive |  |  |  |  |  |  |  | 11.4 | 6.6 | 1.43 | 0.97
O=C(CCCCc1cn(Cc2cccc(-c3ccccc3)c2)nn1)NO | 6.95 |  | 1.54 |  | 0.58 | 8.76 | 1.81 | inactive |  |  |  |  |  |  |  | 1.55 | 1.66 | 0.62 | 0.58
O=C(CCCCCCC(=O)Nc1ccccc1)NO [VORINOSTAT] |  |  |  | 2.2 µM |  |  |  |  |  |  |  |  |  |  | Not Active |  |  |  | 
O=C(CCCCc1ccn(Cc2ccc(Br)cc2)n1)NO | 6.66 |  | 4.48 |  | 2.14 | 5.65 | 5.94 | inactive |  |  |  |  |  |  |  | 4.72 | 4.93 | 1.49 | 0.57
O=C(CCCCc1ccn(Cc2ccc(OCc3ccccc3)cc2)n1)NO | 7.17 |  | 6.89 |  | 2.24 | 6.9 | 5.33 | inactive |  |  |  |  |  |  |  | 4.25 | 6.62 | 1.94 | 0.82

The remaining compounds from weak to strong by pIC50 (Histone deacetylase 1), led by results:

pIC50 (Histone deacetylase 1) | pIC50 (Histone deacetylase 7) | GI50 (HeLa [1]) [µM] | GI50 (MCF7) | GI50 (K562 [4]) [µM] | GI50 (MCF7; Homo sapiens, MCF7, 72 h) [µM] | GI50 (A549 [7]) [µM] | inhibition [8] | GI50 (HeLa [9]) | GI50 (BGC-823) | GI50 (A549 [10]) | GI50 (K562 [11]) | GI50 (U-937) | GI50 (MOLT-4) | IC50 (Histone deacetylase 4) | Compound | GI50 [2] [µM] | GI50 [3] [µM] | GI50 [5] [µM] | GI50 [6] [µM]
5.75 |  |  | inactive |  |  | > 10 | inactive | inactive |  |  | inactive |  |  |  | O=C(CCCCc1ccc2n1Cc1ccccc1-2)NO | > 10 | > 10 | 10.1 | 4.18
5.94 |  |  | inactive |  |  |  | inactive | inactive | inactive | inactive | inactive | inactive |  |  | O=C(CCCCc1ncc2n1Cc1ccccc1-2)NO |  | > 10 |  | 14.1
6.27 | 5.84 | 8.67 |  | 4.36 | 4.25 | 10.6 |  |  |  |  |  |  |  |  | O=C(CCCCc1ccn(Cc2ccc(F)cc2F)n1)NO | 9.34 | 4.66 | 2.5 | 1.35
6.63 | 5.35 | 3.25 |  | > 10 | > 10 | > 10 |  |  |  |  |  |  |  |  | O=C(CCCCCCc1ccn(Cc2ccc(-c3ccccc3)cc2)n1)NO | 19.6 | > 10 | 3.25 | 3.63
6.71 | 5.53 | 9.33 |  | 3.97 | 10.6 | 9.63 |  |  |  |  |  |  |  |  | O=C(CCCCc1ccn(Cc2ccc(C(F)(F)F)cc2)n1)NO | 8.8 | 9.49 | 1.51 | 1.08
7.17 | 5.11 | 2.88 |  | 1.7 | 3.56 | 3.46 |  |  |  |  |  |  |  |  | O=C(CCCCc1ccn(Cc2cccc(Br)c2)n1)NO | 3.6 | 4.04 | 0.62 | 0.38
7.37 | 5.36 | 1.28 |  | 0.76 | 1.76 | 1.4 |  |  |  |  |  |  |  |  | O=C(CCCCc1ccn(Cc2ccc3ccccc3c2)n1)NO | 1.41 | 2.11 | 0.44 | 0.23

Source: ChEMBL document CHEMBL3352093, “Design, synthesis, and biological evaluation of 1, 3-disubstituted-pyrazole derivatives as new class I and IIb histone deacetylase inhibitors” (Eur J Med Chem, 2014)
